Data taken from PMC8635173 (Chemical Science, 2021).
Like-named read-outs stand apart in the source and are kept apart here.

Columns and labels:
[1] = tested on: NCI-H460 non-small cell lung carcinoma; experiment: Anti-proliferative NBB assay; format: cell-based, human; conditions: read-out: IC50 NCI-H460; 72 h
A2780 ovarian carcinoma = experiment: Anti-proliferative NBB assay; format: cell-based, human; conditions: read-out: IC50 A2780; 72 h
[2] = tested on: PLC primary liver carcinoma; experiment: Anti-proliferative NBB assay; format: cell-based, human; conditions: read-out: IC50 PLC; 72 h
[3] = tested on: HCT116 colorectal carcinoma; experiment: Anti-proliferative NBB assay; format: cell-based, human; conditions: read-out: IC50 HCT116; 72 h
[4] = tested on: MDA-MB-231 triple-negative breast cancer carcinoma; experiment: Anti-proliferative NBB assay; format: cell-based, human; conditions: read-out: IC50 MDA-MB-231; 72 h
[5] = tested on: CCD-19Lu normal lung fibroblast; experiment: Anti-proliferative NBB assay; format: cell-based, human; conditions: read-out: IC50 CCD-19Lu; 72 h
NCI-H460 cells [6] = experiment: Cell cycle analysis by flow cytometry; format: cell-based, human; conditions: 10 µM
NCI-H460 cells [7] = experiment: γ-H2AX immunofluorescence staining; format: cell-based, human; conditions: 10 µM, 24 h post-treatment
NCI-H460 cells [8] = experiment: Annexin V-FITC/PI double staining, flow cytometry; format: cell-based, human; conditions: 20 µM, 72 h
NCI-H460 cells [9] = experiment: Lysosomal integrity; format: cell-based, human; conditions: 10 µM, 24 h
How it was run: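 NCI-H460 cells were exposed to test compound (10 μM) for 24 h and then stained. Stains were acridine orange (10 μM), LysoTracker Deep Red with MitoTracker Green (50 nM), and pepstatin A–BODIPY FL conjugate (1 μM) co-stained with LysoTracker Deep Red. Imaging was by confocal microscopy, checking vesicular staining loss and cytosolic probe leakage against vehicle.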

LC3 (LC3-II) = experiment: Immunoblotting of autophagy marker LC3; format: cell-based, human; conditions: Western blotting; 1a 0-30 µM 6 h or 10 µM 6-24 h; cisplatin 0-20 µM 6 h
NCI-H460 cells [10] = experiment: Mitochondrial depolarization assay; format: cell-based, human; conditions: 10 µM, 24 h, relative to vehicle
Aqueous solubility = format: physicochemical
calf thymus DNA (ctDNA) = experiment: UV-vis absorption titration with DNA; format: binding; conditions: complex 30 µM, Tris-HCl pH 7.4
[11] = tested on: telomeric G-quadruplex (HTelo) DNA; experiment: UV-vis absorption titration with DNA; format: binding; conditions: at λmax of 345 nm
ctDNA = experiment: DNA binding affinity by isothermal titration calorimetry; design: species or system calf
[12] = tested on: DNA duplex bearing cytosine–cytosine (CC) mismatched base pairs; experiment: DNA binding affinity by ITC
[13] = target: guanine–cytosine (GC)-rich DNA; experiment: DNA binding affinity by ITC; conditions: read-out: KD (GC-rich DNA), one-site binding model, pH 7.4
[14] = Particle size by nanoparticle tracking analysis; format: physicochemical
[15] = tested on: β-glucosidase (from almonds); experiment: Enzymatic cleavage of the glycosidic linkage, UPLC/MS; format: in vitro ADME
How it was run: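 Test compound incubated with almond β-glucosidase (0.5 U mL⁻¹) in PBS pH 5.8 at 37 °C for up to 24 h. Enzyme-free controls were run in PBS pH 5.8 and pH 7.4. Release of the deglycosylated aglycone was followed over time by UPLC/MS peak tracking (retention time and m/z).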

[16] = tested on: different cancer cell lines; experiment: Anti-proliferative NBB assay, summary over several cancer cell lines; format: cell-based, human; conditions: for IC50: read-out: IC50 toward different cell lines, NCI-H460 lung, PLC liver and HCT116 colorectal carcinomas
NCI-H460 cells [17] = experiment: Cellular uptake of platinum by ICP-MS; format: cell-based, human; conditions: for decrease in Pt levels in cells: 2 h treatment
[18] = Lipophilicity measurement; format: physicochemical; conditions: n-octanol / 0.9 % aqueous NaCl, 298 K
NCI-H460 cells [19] = experiment: Subcellular distribution of platinum content by ICP-MS; format: cell-based, human; conditions: 24 h treatment
[20] = tested on: NCI-H460 cancer cells and CCD-19Lu normal fibroblast cells; experiment: Comparative cellular uptake, cancer versus normal cells, ICP-MS; format: cell-based, human
[21] = tested on: NCI-H460 cells stably expressing mRFP-GFP-LC3; experiment: Live cell imaging of mRFP-GFP-tagged LC3; format: cell-based, human; conditions: 10 µM, 24 h
NCI-H460 cells [22] = experiment: Intracellular oxidant level; format: cell-based, human; conditions: 10 µM, 24 h
[23] = tested on: NCI-H460 lung cancer xenografts; experiment: In vivo anti-tumor study; design: species or system nude mouse; conditions: 1a 25 mg kg^−1 i.v., 14 days
How it was run: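 Nude mice bearing NCI-H460 xenografts were randomised into groups (n = 6). Groups received test compound (25 mg kg⁻¹) or PBS vehicle i.v. for 14 days; cisplatin (1.5 mg kg⁻¹ i.v.) on a similar regimen served as positive control. Tumour volume was tracked. Dissected tumours were weighed and examined by H&E and Ki-67 immunohistochemistry. Data are given as mean ± standard error.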

[24] = In vivo systemic toxicity; design: species or system nude mouse
How it was run: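 Tumour-bearing nude mice (n = 6) received test compound (25 mg kg⁻¹ i.v.) or PBS vehicle for 14 days. Body weight was tracked throughout. At day 14, major organs were harvested for H&E histology, and blood was analysed for ALT and creatinine.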

Question: For N.N.[Cl][Pt][Cl] [Cisplatin, reference compound], which IC50 [1] is on record?
Answer: 6.9 ± 0.5 µM

Question: What about the IC50 (A2780 ovarian carcinoma) of the same compound?
Answer: 8.9 ± 0.7 µM

Question: What about the IC50 [2] of the same compound?
Answer: 9.1 ± 1.2 µM

Question: What about the IC50 [3] of the same compound?
Answer: 5.1 ± 0.4 µM

Question: And the IC50 [4]?
Answer: 19.7 ± 1.6 µM

Question: What about the IC50 [5] of the same compound?
Answer: 30.8 ± 4.9 µM

Question: What about the “increase in G2/M populations” value (NCI-H460 cells [6]; 24 h, versus vehicle) of the same compound?
Answer: 53.7%

Question: And the “γ-H2AX foci in nuclei” value (NCI-H460 cells [7])?
Answer: even more markedly increased

Question: And the “late apoptosis (annexin V-positive and PI-positive)” value (NCI-H460 cells [8])?
Answer: 87.2%

Question: And the lysosomal integrity (NCI-H460 cells [9])?
Answer: negligible damage to the cellular lysosomes

Question: What about the “level of LC3-II” value (LC3 (LC3-II)) of the same compound?
Answer: dose-dependent increase

Question: What about the “decrease in red fluorescence of JC-1 (mitochondrial depolarization)” value (NCI-H460 cells [10]) of the same compound?
Answer: 8.3%

Question: Which “solubility (water)” value (Aqueous solubility) does the source give for “[Pt(tpy)(C?CArOGlu)](CF3SO3) [Complex 1a]” here?
Answer: 8600 µg/mL

Question: And the “bathochromic (red) shift of lowest-energy absorption band upon addition of ctDNA” value (calf thymus DNA (ctDNA))?
Answer: 42 nm

Question: And the “hypochromism upon addition of ctDNA” value (calf thymus DNA (ctDNA); lowest-energy absorption band)?
Answer: 16.8%

Question: What about the “hypochromism upon addition of HTelo DNA” value [11] of the same compound?
Answer: 19.6%

Question: And the “fold lower KD than 2 (ctDNA)” value (ctDNA; 1a versus 2)?
Answer: 27.5 fold

Question: And the Kd (ctDNA; read-out: KD (ctDNA), ITC, one-site binding model, pH 7.4)?
Answer: 0.48 µM

Question: And the “fold higher binding affinity than 2 (CC mismatched DNA)” value ([12]; 1a versus 2)?
Answer: 4.3 fold

Question: And the Kd ([12]; read-out: KD (CC mismatched DNA), ITC, one-site binding model, pH 7.4)?
Answer: 19.6 µM

Question: What about the Kd [13] of the same compound?
Answer: 74.1 µM

Question: And the average hydrodynamic diameter ([14]; RPMI 1640 cell culture medium containing 10% fetal bovine serum)?
Answer: 87.3 ± 4.6 nm

Question: What about the average hydrodynamic diameter ([14]; aqueous solution containing 1% DMSO, 100 µM) of the same compound?
Answer: 139.6 ± 2.5 nm

Question: What about the “conversion of 1a into 1d” value ([15]; buffer control without β-glu, PBS pH 5.8, 24 h) of the same compound?
Answer: ca. 2%

Question: And the “conversion of 1a into 1d” value ([15]; β-glu 0.5 U mL^−1, PBS pH 5.8, 37 °C, 24 h)?
Answer: more than 70%

Question: What about the IC50 [1] of the same compound?
Answer: 7.1 ± 0.3 µM

Question: What about the IC50 (A2780 ovarian carcinoma) of the same compound?
Answer: 8.7 ± 0.2 µM

Question: And the IC50 [2]?
Answer: 17.2 ± 1.2 µM

Question: What about the IC50 [3] of the same compound?
Answer: 7.5 ± 0.6 µM

Question: And the IC50 [4]?
Answer: 23.8 ± 5.8 µM

Question: And the IC50 [5]?
Answer: > 100 µM

Question: What about the “fold higher anti-proliferative activity than 1b” value ([16]; most of the cancer cell lines, 72 h) of the same compound?
Answer: 1.4- to 2.4 fold

Question: And the IC50 ([16]; 24 h post-treatment)?
Answer: > 100 µM

Question: What about the IC50 ([16]; after 48 h) of the same compound?
Answer: 54.6 to 74.5 µM

Question: What about the “increase in G0/G1 populations” value (NCI-H460 cells [6]; 24 h, versus vehicle) of the same compound?
Answer: 9.3%

Question: And the “change in cell populations on prolonging treatment to 48 h” value (NCI-H460 cells [6]; 48 h compared with 24 h)?
Answer: no significant increase in cell populations

Question: What about the “γ-H2AX foci in nuclei” value (NCI-H460 cells [7]) of the same compound?
Answer: some significant fluorescent γ-H2AX foci

Question: And the “necrotic cell death (annexin V-negative and PI-positive)” value (NCI-H460 cells [8])?
Answer: 91%

Question: What about the “fold higher intracellular Pt level than 1b” value (NCI-H460 cells [17]; 10 µM, after 24 h) of the same compound?
Answer: ca. 3.2 fold

Question: And the “fold higher intracellular Pt level than 1c” value (NCI-H460 cells [17]; 10 µM, after 24 h)?
Answer: ~8 fold

Question: And the “fold higher intracellular Pt level than 1d” value (NCI-H460 cells [17]; 10 µM, after 24 h)?
Answer: ~1.6 fold

Question: What about the “decrease in Pt levels in cells” value (NCI-H460 cells [17]; hypertonic sucrose (450 mM)) of the same compound?
Answer: 27.4%

Question: What about the “decrease in Pt levels in cells” value (NCI-H460 cells [17]; incubation at 4 °C) of the same compound?
Answer: 77.1%

Question: What about the “reduction in the cellular Pt level (upper figure)” value (NCI-H460 cells [17]; low temperature (4 °C) or inhibition of endocytosis) of the same compound?
Answer: up to 80%

Question: And the “decrease in Pt levels in cells” value (NCI-H460 cells [17]; nocodazole (50 µM))?
Answer: 41.9%

Question: What about the “lipophilicity (log P)” value [18] of the same compound?
Answer: −0.88

Question: And the “Pt content in cytosolic fraction” value (NCI-H460 cells [19])?
Answer: 55%

Question: What about the “Pt content in mitochondrial fraction” value (NCI-H460 cells [19]) of the same compound?
Answer: 37%

Question: And the “Pt content in nuclear fraction” value (NCI-H460 cells [19])?
Answer: 9%

Question: What about the “fold higher Pt accumulation in NCI-H460 than in CCD-19Lu cells” value [20] of the same compound?
Answer: 1.9 fold

Question: What about the lysosomal integrity (NCI-H460 cells [9]) of the same compound?
Answer: disruption of lysosomes

Question: What about the “level of LC3-II” value (LC3 (LC3-II)) of the same compound?
Answer: increased levels

Question: What about the “Pearson's colocalization coefficient of green and red LC3 puncta” value [21] of the same compound?
Answer: 0.64

Question: What about the “decrease in red fluorescence of JC-1 (mitochondrial depolarization)” value (NCI-H460 cells [10]) of the same compound?
Answer: ca. 21%

Question: What about the “increment in DCF fluorescence intensity versus vehicle control” value (NCI-H460 cells [22]) of the same compound?
Answer: ~1.2 fold

Question: What about the “immunohistochemical staining for Ki-67 in tumor specimens” value [23] of the same compound?
Answer: significant reduction

Question: And the “histopathology of major organs (heart, liver, spleen, lungs and kidneys)” value ([24]; 25 mg kg^−1 i.v., after 14 days, H&E)?
Answer: No obvious histopathological lesion

Question: And the “plasma level of alanine aminotransferase (ALT)” value ([24]; 25 mg kg^−1 i.v., day 14)?
Answer: comparable to those in the vehicle control

Question: And the “plasma level of creatinine (CREA)” value ([24]; 25 mg kg^−1 i.v., day 14)?
Answer: comparable to those in the vehicle control

Question: And the “death or weight loss of mice” value ([24]; throughout the 14-day treatment period)?
Answer: None of the mice died or displayed any sign of weight loss
